Laboratory results as given in ChEMBL document CHEMBL3232761, “Novel metronidazole-chalcone conjugates with potential to counter drug resistance in Trichomonas vaginalis” (Eur J Med Chem, 2014).
Converted amounts (≈) assume the structure as drawn.

Experiments:
Trichomonas vaginalis [1] = assay: Antitrichomonal activity against metronidazole-susceptible Trichomonas vaginalis clinical isolate by trypan blue staining-based cell counting; assay type: functional
How it was run: (§1)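 Log-phase trophozoites (grown 1 day in TYM medium with 10% heat-inactivated FBS, pH 6.8, under partial anaerobiosis at 37°C) seeded at 5 X 10³/well. Compounds dissolved in DMSO and serially diluted in TYM from 100 to 0.78 μg/ml; vehicle wells had 0.05% DMSO. Plates incubated anaerobically at 37°C, with viability followed by trypan blue counting. MIC taken at 24 h as the lowest concentration leaving all trophozoites nonviable.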

Trichomonas vaginalis [2] = assay: Antitrichomonal activity against metronidazole-resistant Trichomonas vaginalis ATCC 50143 by trypan blue staining-based cell counting; assay type: functional; how it was run: as §1
Trichomonas vaginalis [3] = assay: Ratio of MIC for metronidazole-resistant Trichomonas vaginalis ATCC 50143 to metronidazole-susceptible Trichomonas vaginalis clinical isolate; assay type: functional
How it was run: (§2)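 Both T. vaginalis strains were grown in TYM medium (pH 6.8) with 10% heat-inactivated FBS, 2% vitamin mixture, penicillin and streptomycin, under partial anaerobiosis at 37°C. Log-phase trophozoites (5 X 10³/well) taken 1 day after subculture were exposed to twofold dilutions from 100 down to 0.78 μg/ml (from DMSO stocks), with 0.05% DMSO vehicle controls, anaerobically at 37°C. Viability was scored daily by trypan blue counting. MIC was the lowest concentration leaving all trophozoites nonviable at 24 h.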

Trichomonas vaginalis [4] = assay: Ratio of metronidazole MIC to compound MIC for metronidazole-resistant Trichomonas vaginalis ATCC 50143 by trypan blue staining-based cell counting; assay type: functional; how it was run: as §2
HeLa = assay: Cytotoxicity against human HeLa cells after 24 hrs by MTT assay; assay type: cell-based
How it was run: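 HeLa cells were kept in DMEM with 10% FBS at 37°C under 5% CO₂, then seeded at 5 X 10⁴/well and grown 24 h. Medium was replaced with compound dilutions starting at 1.0 mg/ml, with 0.05% DMSO in control wells, and cells were exposed for 24 h. MTT was then added, formazan was dissolved in DMSO, and OD was read at 540 nm.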

Row | Structure (SMILES) | MIC (Trichomonas vaginalis [1]) | MIC (Trichomonas vaginalis [2]) | Ratio (Trichomonas vaginalis [3]) | Ratio (Trichomonas vaginalis [4]) | IC50 (HeLa)
1 | Cc1ncc([N+](=O)[O-])n1CCOc1ccc(C(=O)/C=C/c2ccccc2)cc1 | 1.56 µg/mL (≈ 4.13 µM) | 50 µg/mL (≈ 132 µM) | 4 | – | –
2 | Cc1ncc([N+](=O)[O-])n1CCOc1ccc(C(=O)/C=C/c2cccc(F)c2)cc1 | 25 µg/mL (≈ 63.2 µM) | 100 µg/mL (≈ 253 µM) | – | – | –
3 | Cc1ncc([N+](=O)[O-])n1CCOc1ccc(C(=O)/C=C/c2ccc(F)cc2)cc1 | 1.56 µg/mL (≈ 3.95 µM) | 6.25 µg/mL (≈ 15.8 µM) | 2 | – | –
4 | Cc1ncc([N+](=O)[O-])n1CCOc1ccc(C(=O)/C=C/c2ccc(F)c(F)c2)cc1 | 1.56 µg/mL (≈ 3.77 µM) | 6.25 µg/mL (≈ 15.1 µM) | 2 | – | –
5 | Cc1ncc([N+](=O)[O-])n1CCOc1ccc(C(=O)/C=C/c2cc(F)cc(F)c2)cc1 | 1.56 µg/mL (≈ 3.77 µM) | 3.12 µg/mL (≈ 7.56 µM) | 2 | 4 | > 1000 µg/mL
6 | Cc1ncc([N+](=O)[O-])n1CCOc1ccc(C(=O)/C=C/c2cc(F)ccc2F)cc1 | 1.56 µg/mL (≈ 3.77 µM) | 6.25 µg/mL (≈ 15.1 µM) | 2 | – | –
7 | Cc1ncc([N+](=O)[O-])n1CCOc1ccc(C(=O)/C=C/c2ccccc2Cl)cc1 | 3.12 µg/mL (≈ 7.59 µM) | 12.5 µg/mL (≈ 30.4 µM) | – | – | –
8 | Cc1ncc([N+](=O)[O-])n1CCOc1ccc(C(=O)/C=C/c2cccc(Cl)c2)cc1 | 1.56 µg/mL (≈ 3.79 µM) | 3.12 µg/mL (≈ 7.59 µM) | 2 | 4 | > 1000 µg/mL
9 | Cc1ncc([N+](=O)[O-])n1CCOc1ccc(C(=O)/C=C/c2ccc(Cl)cc2)cc1 | 6.25 µg/mL (≈ 15.2 µM) | 6.25 µg/mL (≈ 15.2 µM) | – | – | –
10 | Cc1ncc([N+](=O)[O-])n1CCOc1ccc(C(=O)/C=C/c2ccc(Cl)cc2Cl)cc1 | 6.25 µg/mL (≈ 14 µM) | 12.5 µg/mL (≈ 28 µM) | – | – | –
11 | Cc1ncc([N+](=O)[O-])n1CCOc1ccc(C(=O)/C=C/c2c(Cl)cccc2Cl)cc1 | 6.25 µg/mL (≈ 14 µM) | 25 µg/mL (≈ 56 µM) | – | – | –
12 | Cc1ncc([N+](=O)[O-])n1CCOc1ccc(C(=O)/C=C/c2ccccc2Br)cc1 | 3.12 µg/mL (≈ 6.85 µM) | 6.25 µg/mL (≈ 13.7 µM) | – | – | –
13 | Cc1ncc([N+](=O)[O-])n1CCOc1ccc(C(=O)/C=C/c2cccc(Br)c2)cc1 | 3.12 µg/mL (≈ 6.85 µM) | 3.12 µg/mL (≈ 6.85 µM) | – | 4 | –
14 | Cc1ncc([N+](=O)[O-])n1CCOc1ccc(C(=O)/C=C/c2ccc(Br)cc2)cc1 | 6.25 µg/mL (≈ 13.7 µM) | 6.25 µg/mL (≈ 13.7 µM) | – | – | –
15 | Cc1ncc([N+](=O)[O-])n1CCOc1ccc(C(=O)/C=C/c2ccccc2C(F)(F)F)cc1 | 6.25 µg/mL (≈ 14 µM) | 25 µg/mL (≈ 56.1 µM) | – | – | –
16 | Cc1ncc([N+](=O)[O-])n1CCOc1ccc(C(=O)/C=C/c2ccc(C(F)(F)F)cc2)cc1 | 3.12 µg/mL (≈ 7.02 µM) | 25 µg/mL (≈ 56.1 µM) | – | – | –
17 | Cc1ncc([N+](=O)[O-])n1CCOc1ccc(C(=O)/C=C/c2ccc([N+](=O)[O-])cc2)cc1 | 1.56 µg/mL (≈ 3.69 µM) | 6.25 µg/mL (≈ 14.8 µM) | 2 | 2 | –
18 | COc1ccc(/C=C/C(=O)c2ccc(OCCn3c([N+](=O)[O-])cnc3C)cc2)cc1 | 3.12 µg/mL (≈ 7.67 µM) | 25 µg/mL (≈ 61.4 µM) | – | – | –
19 | COc1ccc(/C=C/C(=O)c2ccc(OCCn3c([N+](=O)[O-])cnc3C)cc2)cc1OC | 1.56 µg/mL (≈ 3.57 µM) | 12.5 µg/mL (≈ 28.6 µM) | 8 | – | –
20 | COc1ccc(OC)c(/C=C/C(=O)c2ccc(OCCn3c([N+](=O)[O-])cnc3C)cc2)c1 | 12.5 µg/mL (≈ 28.6 µM) | 12.5 µg/mL (≈ 28.6 µM) | – | – | –
21 | Cc1ccc(/C=C/C(=O)c2ccc(OCCn3c([N+](=O)[O-])cnc3C)cc2)cc1C | 6.25 µg/mL (≈ 15.4 µM) | 12.5 µg/mL (≈ 30.8 µM) | – | – | –
22 | Cc1ncc([N+](=O)[O-])n1CCOc1ccc(C(=O)/C=C/c2cccc3ccccc23)cc1 | 6.25 µg/mL (≈ 14.6 µM) | 25 µg/mL (≈ 58.5 µM) | – | – | –
23 | Cc1ncc([N+](=O)[O-])n1CCO [METRONIDAZOLE] | 1.56 µg/mL (≈ 9.11 µM) | 12.5 µg/mL (≈ 73 µM) | 8 | – | > 1000 µg/mL
